{
  "source": "ChEMBL document CHEMBL1146121",
  "about": "(J Med Chem, 2006)",
  "key": {"[1]": {"target": "T1, 1-deoxy-D-xylulose 5-phosphate reductoisomerase (Escherichia coli K-12, UniProt P45568)", "T1 sequence (P45568 whole entry)": "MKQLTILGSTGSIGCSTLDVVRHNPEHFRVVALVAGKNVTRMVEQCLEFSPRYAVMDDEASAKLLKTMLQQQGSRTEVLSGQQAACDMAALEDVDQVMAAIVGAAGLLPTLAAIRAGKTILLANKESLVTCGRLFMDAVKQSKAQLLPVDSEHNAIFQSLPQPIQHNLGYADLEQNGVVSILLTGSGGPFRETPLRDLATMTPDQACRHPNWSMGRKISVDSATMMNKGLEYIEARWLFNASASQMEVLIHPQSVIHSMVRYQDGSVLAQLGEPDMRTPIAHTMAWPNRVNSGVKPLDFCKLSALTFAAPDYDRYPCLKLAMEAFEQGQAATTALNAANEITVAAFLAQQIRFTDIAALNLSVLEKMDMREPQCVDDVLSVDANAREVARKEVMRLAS", "experiment": "Inhibition of recombinant Escherichia coli DXR", "outline": "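Enzyme activity measured as conversion of DOXP to MEP, read out via the NADPH dependence of the reductoisomerase reaction.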"}, "Plasmodium falciparum [2]": {"system": "Plasmodium falciparum", "experiment": "Inhibition of Plasmodium falciparum 3D7", "assay_type": "functional, organism-based", "outline": "(§1)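 Intraerythrocytic parasites cultured with the test agent in a semiautomated microdilution format. Growth was followed by incorporation of tritium-labelled hypoxanthine.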"}, "Plasmodium falciparum [3]": {"system": "Plasmodium falciparum", "experiment": "Inhibition of Plasmodium falciparum Dd2", "assay_type": "functional, organism-based", "outline": "as §1"}},
  "data": [
    {"compound": "CC(=O)N(O)CC1CC1P(=O)(O)O", "note": "(centres undefined)", "values": [
      {"measurement": "IC50", "setting": "[1]", "result": 160, "unit": "nM"}
    ]},
    {"compound": "CCC(=O)N(O)C[C@@H]1C[C@H]1P(=O)(O)O", "values": [
      {"measurement": "IC50", "setting": "[1]", "result": "> 3000", "unit": "nM"}
    ]},
    {"compound": "CC(=O)N(O)CC1CC1(c1ccccc1)P(=O)(O)O", "note": "(centres undefined)", "values": [
      {"measurement": "IC50", "setting": "[1]", "result": "> 30000", "unit": "nM"}
    ]},
    {"compound": "CC(=O)N(O)CCCP(=O)(O)O", "note": "[FR-900098]", "values": [
      {"measurement": "IC50", "setting": "Plasmodium falciparum [2]", "result": 240, "unit": "nM"},
      {"measurement": "IC50", "setting": "[1]", "result": 58, "unit": "nM"},
      {"measurement": "IC50", "setting": "Plasmodium falciparum [3]", "result": 280, "unit": "nM"}
    ]},
    {"compound": "CC(=O)N(O)C[C@@H]1C[C@H]1P(=O)(O)O", "values": [
      {"measurement": "IC50", "setting": "Plasmodium falciparum [2]", "result": 320, "unit": "nM"},
      {"measurement": "IC50", "setting": "[1]", "result": 50, "unit": "nM"},
      {"measurement": "IC50", "setting": "Plasmodium falciparum [3]", "result": 480, "unit": "nM"}
    ]},
    {"compound": "O=CN(O)C[C@@H]1C[C@H]1P(=O)(O)O", "values": [
      {"measurement": "IC50", "setting": "Plasmodium falciparum [2]", "result": 2100, "unit": "nM"},
      {"measurement": "IC50", "setting": "[1]", "result": 313, "unit": "nM"},
      {"measurement": "IC50", "setting": "Plasmodium falciparum [3]", "result": 2000, "unit": "nM"}
    ]},
    {"compound": "O=CN(O)CCCP(=O)(O)O", "note": "[FOSMIDOMYCIN]", "values": [
      {"measurement": "IC50", "setting": "Plasmodium falciparum [2]", "result": 400, "unit": "nM"},
      {"measurement": "IC50", "setting": "Plasmodium falciparum [3]", "result": 480, "unit": "nM"}
    ]}
  ]
}
